Experimental data from different studies.
Protocols differ between the studies behind these lines.
Target: LIM domain kinase 1 (LIMK1, Homo sapiens, UniProt P53667)

SMILES	observed	mode	technique	concentration	measurement	value
CC(C)S(=O)(=O)c1ccc2nccc(Nc3ccc4sc(C5CCCC5)nc4c3)c2c1	enzyme activity	inhibitor		1 µM	activity vs control	82%
CO[C@@H]1[C@H](N(C)C(=O)c2ccccc2)C[C@H]2O[C@]1(C)n1c3ccccc3c3c4c(c5c6ccccc6n2c5c31)C(=O)NC4	enzyme activity	inhibitor		1 µM	inhibition	12%
C[C@H]1CC[C@H](n2c3cnccc3c3cnc(Nc4ccc5c(n4)CCN(C(=O)CO)C5)nc32)CC1	binding		competition with immobilised ligand	1 µM	remaining binding	98%
C=CC(=O)N1CCC[C@@H](n2nc(-c3ccc(Oc4ccccc4)cc3)c3c(N)ncnc32)C1	enzyme activity	inhibitor		1 µM	inhibition	76%
CCCCC(=O)Nc1ccc(-c2ccc3ncn(CCC)c(=O)c3c2)cn1	binding		competition with immobilised ligand	0.5 µM	remaining binding	96%
C#Cc1cc(-c2cc(Nc3nc(N[C@@H](C)c4ccc(F)cn4)ncc3Cl)n[nH]2)ccc1C=O	enzyme activity	inhibitor		0.2 µM	inhibition	24.2%
CN1CCN(C(=O)c2ccc(NC(=O)Nc3ccc(N(C)c4ccnc(Nc5ccc(CS(C)(=O)=O)cc5)n4)cc3)cc2)CC1	binding		competition with immobilised ligand	1 µM	remaining binding	61%
C1=C/COCc2cc(ccc2OCCN2CCCC2)Nc2nccc(n2)-c2cccc(c2)COC/1	binding			0.1 µM	remaining binding	82%
